According to ChEMBL document CHEMBL2331152, “Multivalent Interactions: Synthesis and Evaluation of Melanotropin Multimers - Tools for Melanoma Targeting” (ACS Med Chem Lett, 2013):
One block for each compound: values may come before it. Calls of active or inactive are those of the source. The calls are words filed in the database; no cut-off is given here.

Legend:
Melanocortin receptor 4 [1] = target: T1, Melanocortin receptor 4 (Homo sapiens, UniProt P32245); experiment: Displacement of Eu-NDP-alpha-MSH from human MC4R expressed in HEK293 cells by time resolved fluorescence binding assay; type: cell-based
Procedure, shortened: (§1)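 Competition binding on HEK293 cells transfected to overexpress MC4R, against europium-labelled NDP-α-MSH tracer, read by time-resolved fluorescence. IC50 values are averaged from four experiments run in quadruplicate. Relative potency is expressed against the monovalent ligand.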

HEK293 [2] = experiment: Cytotoxicity against human HEK293 cells assessed as cell viability at 10 uM upto 2 days; type: cell-based; conditions: hek293, 48 h
Procedure, shortened: (§2)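 Cell viability was measured at three concentrations and three incubation times, up to 48 h. Values are expressed as % of untreated control and are the average of three independent experiments run in triplicate.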

Melanocortin receptor 4 [3] = target: T1, Melanocortin receptor 4; experiment: Displacement of Eu-NDP-alpha-MSH from human MC4R expressed in HEK293 cells by time resolved fluorescence binding assay relative to multimer 1M; type: cell-based; procedure, shortened: as §1
Melanocortin receptor 4 [4] = target: T1, Melanocortin receptor 4; experiment: Inhibition of human MC4R expressed in HEK293 cells assessed as cAMP accumulation by chemiluminescent immunoassay; type: functional, cell-based
HEK293 [5] = experiment: Cytotoxicity against human HEK293 cells assessed as cell viability at 1 uM upto 48 hrs; type: cell-based; conditions: hek293, 48 h; procedure, shortened: as §2
HEK293 [6] = experiment: Drug uptake in human HEK293 cells assessed as localization measured at 3 mins of incubation by FM 1-43 dye-microscopy; type: ADME, cell-based; conditions: hek293, 0.05 h
HEK293 [7] = experiment: Drug uptake in human HEK293 cells assessed as localization at cell surface measured after 90 mins of incubation by FM 1-43 dye-microscopy; type: ADME, cell-based
Procedure, shortened: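 Ligands were Cy5-labelled through a triarginine linker and incubated with cells for 90 min. The membrane probe FM 1-43 was added two minutes before image acquisition. Membrane localization was assessed by epifluorescence microscopy.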

T1 sequence (P32245 whole entry): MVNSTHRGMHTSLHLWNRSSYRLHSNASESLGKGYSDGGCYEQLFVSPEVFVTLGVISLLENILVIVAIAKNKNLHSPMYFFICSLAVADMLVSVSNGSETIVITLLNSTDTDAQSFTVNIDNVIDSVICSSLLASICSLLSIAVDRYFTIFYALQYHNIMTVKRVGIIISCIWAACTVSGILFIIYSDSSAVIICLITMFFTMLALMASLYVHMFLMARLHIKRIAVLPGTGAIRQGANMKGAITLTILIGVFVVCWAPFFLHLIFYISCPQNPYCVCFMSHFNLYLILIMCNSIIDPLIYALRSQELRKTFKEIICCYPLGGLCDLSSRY

Structure (SMILES): CC(=O)NCCCC(CCCNC(C)=O)(NC(=O)CNC(=O)Cn1cc(CCC(=O)N[C@@H](Cc2cnc[nH]2)C(=O)N[C@H](Cc2ccccc2)C(=O)N[C@@H](CCCN=C(N)N)C(=O)N[C@@H](Cc2c[nH]c3ccccc23)C(=O)O)nn1)C(=O)NCCC(N)=O
IC50 (Melanocortin receptor 4 [1]): 4.9 µM

Structure (SMILES): CC(=O)NCC(=O)NC(CCCNC(=O)CCNC(=O)C(CCCNC(=O)Cn1cc(CCC(=O)N[C@@H](Cc2cnc[nH]2)C(=O)N[C@H](Cc2ccccc2)C(=O)N[C@@H](CCCNC(=N)N)C(=O)N[C@@H](Cc2c[nH]c3ccccc23)C(N)=O)nn1)(CCCNC(=O)Cn1cc(CCC(=O)N[C@@H](Cc2cnc[nH]2)C(=O)N[C@H](Cc2ccccc2)C(=O)N[C@@H](CCCNC(=N)N)C(=O)N[C@@H](Cc2c[nH]c3ccccc23)C(N)=O)nn1)NC(=O)CNC(=O)Cn1cc(CCC(=O)N[C@@H](Cc2cnc[nH]2)C(=O)N[C@H](Cc2ccccc2)C(=O)N[C@@H](CCCNC(=N)N)C(=O)N[C@@H](Cc2c[nH]c3ccccc23)C(N)=O)nn1)(CCCNC(=O)CCNC(=O)C(CCCNC(=O)Cn1cc(CCC(=O)N[C@@H](Cc2cnc[nH]2)C(=O)N[C@H](Cc2ccccc2)C(=O)N[C@@H](CCCNC(=N)N)C(=O)N[C@@H](Cc2c[nH]c3ccccc23)C(N)=O)nn1)(CCCNC(=O)Cn1cc(CCC(=O)N[C@@H](Cc2cnc[nH]2)C(=O)N[C@H](Cc2ccccc2)C(=O)N[C@@H](CCCNC(=N)N)C(=O)N[C@@H](Cc2c[nH]c3ccccc23)C(N)=O)nn1)NC(=O)CNC(=O)Cn1cc(CCC(=O)N[C@@H](Cc2cnc[nH]2)C(=O)N[C@H](Cc2ccccc2)C(=O)N[C@@H](CCCNC(=N)N)C(=O)N[C@@H](Cc2c[nH]c3ccccc23)C(N)=O)nn1)C(=O)NCCC(N)=O (stereo not given in full)
Activity (HEK293 [2]): Non-toxic | fold change (FC) (Melanocortin receptor 4 [3]): 104 | Activity (Melanocortin receptor 4 [4]): Active | Activity (HEK293 [5]): Non-toxic

Structure (SMILES): N=C(N)NCCC[C@H](NC(=O)[C@@H](Cc1ccccc1)NC(=O)[C@H](Cc1cnc[nH]1)NC(=O)CCc1cn(CC(=O)NCC(=O)NC(CCCNC(=O)Cn2cc(CCC(=O)N[C@@H](Cc3cnc[nH]3)C(=O)N[C@H](Cc3ccccc3)C(=O)N[C@@H](CCCN=C(N)N)C(=O)N[C@@H](Cc3c[nH]c4ccccc34)C(N)=O)nn2)(CCCNC(=O)Cn2cc(CCC(=O)N[C@@H](Cc3cnc[nH]3)C(=O)N[C@H](Cc3ccccc3)C(=O)N[C@@H](CCCN=C(N)N)C(=O)N[C@@H](Cc3c[nH]c4ccccc34)C(N)=O)nn2)C(=O)NCCC(N)=O)nn1)C(=O)N[C@@H](Cc1c[nH]c2ccccc12)C(N)=O
Activity (HEK293 [2]): Non-toxic | Activity (HEK293 [5]): Non-toxic

Drug uptake (HEK293 [6]): Not Active | Drug uptake (HEK293 [7]): Active
Structure (SMILES): CCCC[C@H](NC(=O)[C@H](CO)NC(=O)[C@H](Cc1ccc(O)cc1)NC(=O)[C@H](CO)NC(C)=O)C(=O)N[C@@H](CCC(=O)O)C(=O)N[C@@H](Cc1cnc[nH]1)C(=O)N[C@H](Cc1ccccc1)C(=O)N[C@@H](CCCNC(=N)N)C(=O)N[C@@H](Cc1c[nH]c2ccccc12)C(=O)NCC(=O)N[C@@H](CCCCNC(=O)CCCCC[N+]1=C(/C=C/C=C/C=C2/N(C)c3ccccc3C2(C)C)C(C)(C)c2ccccc21)C(=O)N1CCC[C@H]1C(=O)N[C@H](C(N)=O)C(C)C

Drug uptake (HEK293 [6]): Not Active | Drug uptake (HEK293 [7]): Active
Structure (SMILES): CC(=O)NCC(=O)NC(CCCNC(=O)CCNC(=O)C(CCCNC(=O)Cn1cc(CCC(=O)N[C@@H](Cc2cnc[nH]2)C(=O)N[C@H](Cc2ccccc2)C(=O)N[C@@H](CCCNC(=N)N)C(=O)N[C@@H](Cc2c[nH]c3ccccc23)C(N)=O)nn1)(CCCNC(=O)Cn1cc(CCC(=O)N[C@@H](Cc2cnc[nH]2)C(=O)N[C@H](Cc2ccccc2)C(=O)N[C@@H](CCCNC(=N)N)C(=O)N[C@@H](Cc2c[nH]c3ccccc23)C(N)=O)nn1)NC(=O)CNC(=O)Cn1cc(CCC(=O)N[C@@H](Cc2cnc[nH]2)C(=O)N[C@H](Cc2ccccc2)C(=O)N[C@@H](CCCNC(=N)N)C(=O)N[C@@H](Cc2c[nH]c3ccccc23)C(N)=O)nn1)(CCCNC(=O)CCNC(=O)C(CCCNC(=O)Cn1cc(CCC(=O)N[C@@H](Cc2cnc[nH]2)C(=O)N[C@H](Cc2ccccc2)C(=O)N[C@@H](CCCNC(=N)N)C(=O)N[C@@H](Cc2c[nH]c3ccccc23)C(N)=O)nn1)(CCCNC(=O)Cn1cc(CCC(=O)N[C@@H](Cc2cnc[nH]2)C(=O)N[C@H](Cc2ccccc2)C(=O)N[C@@H](CCCNC(=N)N)C(=O)N[C@@H](Cc2c[nH]c3ccccc23)C(N)=O)nn1)NC(=O)CNC(=O)Cn1cc(CCC(=O)N[C@@H](Cc2cnc[nH]2)C(=O)N[C@H](Cc2ccccc2)C(=O)N[C@@H](CCCNC(=N)N)C(=O)N[C@@H](Cc2c[nH]c3ccccc23)C(N)=O)nn1)C(=O)NCCC(=O)N[C@H](CCCNC(=N)N)C(=O)N[C@@H](CCCNC(=N)N)C(=O)N[C@H](CCCNC(=N)N)C(=O)N[C@@H](CCCCNC(=O)CCCCC[N+]1=C(/C=C/C=C/C=C2/N(C)c3ccccc3C2(C)C)C(C)(C)c2ccccc21)C(N)=O (stereo not given in full)

Structure (SMILES): N=C(N)NCCC[C@H](NC(=O)[C@@H](Cc1ccccc1)NC(=O)[C@H](Cc1cnc[nH]1)NC(=O)CCc1cn(CC(=O)NCCCC(CCCNC(=O)Cn2cc(CCC(=O)N[C@@H](Cc3cnc[nH]3)C(=O)N[C@H](Cc3ccccc3)C(=O)N[C@@H](CCCNC(=N)N)C(=O)N[C@@H](Cc3c[nH]c4ccccc34)C(N)=O)nn2)(NC(=O)CNC(=O)Cn2cc(CCC(=O)N[C@@H](Cc3cnc[nH]3)C(=O)N[C@H](Cc3ccccc3)C(=O)N[C@@H](CCCNC(=N)N)C(=O)N[C@@H](Cc3c[nH]c4ccccc34)C(N)=O)nn2)C(=O)NCCC(N)=O)nn1)C(=O)N[C@@H](Cc1c[nH]c2ccccc12)C(N)=O (stereo not given in full)
fold change (FC) (Melanocortin receptor 4 [3]): 350 | Activity (Melanocortin receptor 4 [4]): Active

Drug uptake (HEK293 [6]): Not Active | Drug uptake (HEK293 [7]): Active
Structure (SMILES): CN1/C(=C/C=C/C=C/C2=[N+](CCCCCC(=O)NCCCC[C@H](NC(=O)[C@@H](CCCNC(=N)N)NC(=O)[C@H](CCCNC(=N)N)NC(=O)[C@@H](CCCNC(=N)N)NC(=O)CCNC(=O)C(CCCNC(=O)Cn3cc(CCC(=O)N[C@@H](Cc4cnc[nH]4)C(=O)N[C@H](Cc4ccccc4)C(=O)N[C@@H](CCCNC(=N)N)C(=O)N[C@@H](Cc4c[nH]c5ccccc45)C(N)=O)nn3)(CCCNC(=O)Cn3cc(CCC(=O)N[C@@H](Cc4cnc[nH]4)C(=O)N[C@H](Cc4ccccc4)C(=O)N[C@@H](CCCNC(=N)N)C(=O)N[C@@H](Cc4c[nH]c5ccccc45)C(N)=O)nn3)NC(=O)CNC(=O)Cn3cc(CCC(=O)N[C@@H](Cc4cnc[nH]4)C(=O)N[C@H](Cc4ccccc4)C(=O)N[C@@H](CCCNC(=N)N)C(=O)N[C@@H](Cc4c[nH]c5ccccc45)C(N)=O)nn3)C(N)=O)c3ccccc3C2(C)C)C(C)(C)c2ccccc21 (stereo not given in full)
